Experimental findings from ChEMBL document CHEMBL1136332, “Structure-activity relationship of triaryl propionic acid analogues on the human EP3 prostanoid receptor” (Bioorg Med Chem Lett, 2003) are described below.

Experiment [1] addresses Prostaglandin E2 receptor EP2 subtype (Homo sapiens, UniProt P43116). In words: Affinity at human Prostanoid EP2 receptor in the human embryonic kidney (HEK) 293 cell line. The class given is cell-based, HEK293.
Experiment [2] concerns the target Prostaglandin E2 receptor EP4 subtype (Homo sapiens, UniProt P35408). In words: Affinity at human Prostanoid EP4 receptor in the human embryonic kidney (HEK) 293 cell line. The class given is cell-based, HEK293.
In experiment [3] the target is T1, Prostaglandin E2 receptor EP3 subtype (Homo sapiens, UniProt P43115).
T1 sequence (P43115 whole entry): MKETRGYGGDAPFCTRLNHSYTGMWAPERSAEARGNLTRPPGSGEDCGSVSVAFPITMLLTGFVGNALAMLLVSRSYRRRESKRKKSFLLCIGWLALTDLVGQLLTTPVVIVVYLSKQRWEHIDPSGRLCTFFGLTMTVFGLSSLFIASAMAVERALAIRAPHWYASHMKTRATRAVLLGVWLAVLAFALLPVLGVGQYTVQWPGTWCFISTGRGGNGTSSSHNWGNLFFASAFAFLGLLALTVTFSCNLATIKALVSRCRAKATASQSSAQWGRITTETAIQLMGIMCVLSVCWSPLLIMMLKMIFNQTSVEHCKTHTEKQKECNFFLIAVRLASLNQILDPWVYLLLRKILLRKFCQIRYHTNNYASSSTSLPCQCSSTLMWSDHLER
In words: Affinity at human Prostanoid EP3 receptor in the human embryonic kidney (HEK) 293 cell line. The class given is cell-based, HEK293.

Experiment [4] concerns the target T2, Prostaglandin E2 receptor EP1 subtype (Homo sapiens, UniProt P34995).
T2 sequence (P34995 whole entry): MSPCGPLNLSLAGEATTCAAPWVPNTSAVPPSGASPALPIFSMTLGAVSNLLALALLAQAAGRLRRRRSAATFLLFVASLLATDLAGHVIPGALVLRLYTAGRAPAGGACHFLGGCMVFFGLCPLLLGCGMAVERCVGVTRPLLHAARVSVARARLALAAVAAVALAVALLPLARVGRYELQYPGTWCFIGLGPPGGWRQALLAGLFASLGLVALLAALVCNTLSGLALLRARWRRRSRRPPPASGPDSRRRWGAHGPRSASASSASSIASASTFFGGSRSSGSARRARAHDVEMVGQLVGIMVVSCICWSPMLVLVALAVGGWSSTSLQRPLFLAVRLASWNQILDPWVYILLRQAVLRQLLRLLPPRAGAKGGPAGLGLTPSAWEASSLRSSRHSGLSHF
In words: Affinity at human Prostanoid EP1 receptor in the human embryonic kidney (HEK) 293 cell line. The class given is cell-based, HEK293.

For the next experiment, the target named is Prostacyclin receptor (Homo sapiens, UniProt P43119). In words: Ability to inhibit the binding of human IP receptor to Prostaglandin I2 receptor.
The next experiment has as its target T3, Thromboxane A2 receptor (Homo sapiens, UniProt P21731).
T3 sequence (P21731 whole entry): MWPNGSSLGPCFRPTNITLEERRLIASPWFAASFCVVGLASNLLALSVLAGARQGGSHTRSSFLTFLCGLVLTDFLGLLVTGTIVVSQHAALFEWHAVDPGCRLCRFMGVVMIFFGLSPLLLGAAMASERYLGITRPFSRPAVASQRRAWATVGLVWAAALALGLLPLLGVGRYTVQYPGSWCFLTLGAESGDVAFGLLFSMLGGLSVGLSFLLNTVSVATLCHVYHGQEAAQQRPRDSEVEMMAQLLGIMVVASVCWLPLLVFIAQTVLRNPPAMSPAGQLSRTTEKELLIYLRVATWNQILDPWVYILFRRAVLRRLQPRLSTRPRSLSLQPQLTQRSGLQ
In words: Ability to inhibit the binding of human Thromboxane A2 receptor to TXA2.

In experiment [5] the target is T4, Prostaglandin E2 receptor EP3 subtype (Homo sapiens) (UniProt P43115).
T4 sequence (whole entry): T1 sequence (P43115 whole entry)
In words: Ability to inhibit the binding of human Prostanoid EP3 receptor to PGE-2 using EP3 functional assay. The gist of the method: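 HEL 92.1.7 human erythroleukemia cells, which endogenously express EP3, at 2×10⁵ cells per incubation in HBSS with RO-20174 and forskolin. Antagonist (0–3×10⁻⁶ M, 0.5% DMSO final) preincubated 10 min at 37 °C. Sulprostone (0–3×10⁻⁵ M) was then added as agonist for 10 min at 37 °C. The reaction was stopped by 3 min boiling, and cAMP was read by SPA.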

The target of experiment [6] is Prostaglandin F2-alpha receptor (Homo sapiens, UniProt P43088). In words: Ability to inhibit the binding of human FP receptor to PGD-2.
Experiment [7] concerns the target Prostaglandin D2 receptor DP (human) (UniProt Q13258). In words: Ability to inhibit the binding of human DP receptor to PGD-2.

Structures are written as SMILES. Some results are limits rather than exact numbers.

Sequence of Prostaglandin E2 receptor EP4 subtype (P35408 whole entry): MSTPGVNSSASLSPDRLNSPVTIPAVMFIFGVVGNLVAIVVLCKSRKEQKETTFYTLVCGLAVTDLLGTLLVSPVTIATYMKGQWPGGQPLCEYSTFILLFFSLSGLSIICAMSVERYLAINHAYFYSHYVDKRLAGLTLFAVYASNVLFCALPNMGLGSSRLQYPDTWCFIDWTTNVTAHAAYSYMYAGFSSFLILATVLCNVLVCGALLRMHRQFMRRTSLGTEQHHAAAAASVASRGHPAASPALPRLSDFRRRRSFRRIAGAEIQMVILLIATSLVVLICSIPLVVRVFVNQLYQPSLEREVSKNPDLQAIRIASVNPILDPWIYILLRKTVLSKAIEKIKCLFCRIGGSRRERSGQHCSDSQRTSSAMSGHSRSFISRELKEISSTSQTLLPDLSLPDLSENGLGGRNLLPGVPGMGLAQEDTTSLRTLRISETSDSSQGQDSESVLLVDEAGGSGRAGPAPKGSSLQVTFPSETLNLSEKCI
Sequence of Prostaglandin E2 receptor EP2 subtype (P43116 whole entry): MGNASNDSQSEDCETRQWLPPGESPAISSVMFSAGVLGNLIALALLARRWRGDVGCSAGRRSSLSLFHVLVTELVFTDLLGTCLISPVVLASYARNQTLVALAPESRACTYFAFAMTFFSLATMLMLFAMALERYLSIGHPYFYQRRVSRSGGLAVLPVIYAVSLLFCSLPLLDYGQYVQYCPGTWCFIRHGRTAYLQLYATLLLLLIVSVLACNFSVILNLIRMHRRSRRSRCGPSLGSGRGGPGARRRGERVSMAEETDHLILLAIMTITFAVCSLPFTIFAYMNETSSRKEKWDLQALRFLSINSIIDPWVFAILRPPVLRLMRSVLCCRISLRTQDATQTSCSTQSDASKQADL
Sequence of Prostaglandin F2-alpha receptor (P43088 whole entry): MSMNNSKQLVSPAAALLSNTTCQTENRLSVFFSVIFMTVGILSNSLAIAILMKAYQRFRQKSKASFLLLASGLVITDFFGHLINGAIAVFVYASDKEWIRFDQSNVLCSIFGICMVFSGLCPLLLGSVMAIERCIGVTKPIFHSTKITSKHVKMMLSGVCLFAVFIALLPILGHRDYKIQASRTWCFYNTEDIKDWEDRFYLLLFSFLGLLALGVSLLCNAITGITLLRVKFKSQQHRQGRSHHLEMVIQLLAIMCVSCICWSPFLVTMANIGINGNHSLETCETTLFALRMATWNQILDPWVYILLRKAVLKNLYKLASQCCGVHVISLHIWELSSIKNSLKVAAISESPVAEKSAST
Sequence of Prostacyclin receptor (P43119 whole entry): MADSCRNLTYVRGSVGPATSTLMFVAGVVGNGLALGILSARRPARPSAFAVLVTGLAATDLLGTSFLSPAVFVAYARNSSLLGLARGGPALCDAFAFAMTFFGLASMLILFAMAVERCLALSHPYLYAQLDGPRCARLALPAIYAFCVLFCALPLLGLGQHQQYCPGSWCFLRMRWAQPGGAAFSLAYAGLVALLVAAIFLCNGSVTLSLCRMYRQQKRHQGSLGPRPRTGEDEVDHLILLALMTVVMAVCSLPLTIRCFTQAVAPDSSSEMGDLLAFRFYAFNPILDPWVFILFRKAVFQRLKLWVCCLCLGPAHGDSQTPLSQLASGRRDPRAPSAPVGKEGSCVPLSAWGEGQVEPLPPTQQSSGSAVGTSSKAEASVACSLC
Sequence of Prostaglandin D2 receptor DP (human) (Q13258 whole entry, looked up): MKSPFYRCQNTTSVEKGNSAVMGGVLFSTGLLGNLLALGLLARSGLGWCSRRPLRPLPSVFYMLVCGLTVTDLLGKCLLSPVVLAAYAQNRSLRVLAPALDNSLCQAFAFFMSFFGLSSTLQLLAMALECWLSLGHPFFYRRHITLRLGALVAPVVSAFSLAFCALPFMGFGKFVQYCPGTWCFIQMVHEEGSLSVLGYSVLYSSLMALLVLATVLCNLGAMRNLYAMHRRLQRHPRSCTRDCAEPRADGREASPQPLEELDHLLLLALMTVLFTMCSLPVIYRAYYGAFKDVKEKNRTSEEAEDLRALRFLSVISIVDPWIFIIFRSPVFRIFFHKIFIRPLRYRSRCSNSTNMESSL

Usually Ki stands for the equilibrium dissociation constant of an inhibitor or competing ligand from its target. Read a low Ki as a stronger hold on the target. On to `CC(Cc1ccccc1-c1csc(-c2ccccc2OCc2ccccc2)c1)C(=O)O` (configuration not stated), for which the Ki in experiment [1] was 5.5 µM; in [2] it was 0.98 µM; in experiment [3] it was 0.46 µM; in [4], 13 µM.
As for `O=C(O)CCCc1ccccc1-c1cccc(-c2ccccc2OCc2ccccc2)c1`, the Ki in [1] came out at 3.5 µM; in [2] it was 2 µM; in [3], 0.59 µM; in experiment [4], 11.9 µM.
For `O=C(O)C1CC1c1ccccc1-c1csc(-c2ccccc2OCc2ccccc2)c1` (configuration not stated), the Ki in [1] is 2.3 µM; at Prostacyclin receptor it was 0.71 µM; on Thromboxane A2 receptor, 0.4 µM; in experiment [2], 0.3 µM; in experiment [3], 0.003 µM; in experiment [6], 22 µM. For the same compound, the Ki was 48 µM in [4] and 0.12 µM in experiment [7]. This compound also showed a Kb in [5] of 0.0058 µM.
Turning to `CC(Cc1ccccc1-c1cccc(-c2ccccc2OCc2ccccc2)c1)C(=O)O` (configuration not stated), the Ki turned out to be 3.6 µM in experiment [1], 1.2 µM in experiment [2], 0.82 µM in experiment [3] and 8.3 µM in experiment [4].
The like results for `O=C(O)CCc1ccccc1-c1ccc(-c2ccccc2OCc2ccccc2)s1` were, in that order, 4.1 µM, 1.1 µM, 0.52 µM and 27 µM.
With `O=C(O)CCc1ccccc1-c1cccc(-c2ccc(OCc3ccccc3)cc2)c1`, the Ki in [1] is over 97 µM; in [2], 21 µM; in experiment [3], 1.5 µM; in experiment [4], over 97 µM.
In the case of `O=C(O)CCc1ccccc1-c1csc(-c2ccccc2OCc2ccccc2)c1`, the Ki in experiment [1] is 2.5 µM; in experiment [2] it was 0.65 µM; in experiment [3], 0.023 µM; in experiment [4], 17.8 µM.
For `O=C(O)/C=C/c1ccccc1-c1ccc(Cl)c(Cl)c1`, the Ki was 7.5 µM in [1], over 10 µM in [2], 1.6 µM in [3] and 10 µM in experiment [4].
With `O=C(O)CCc1ccccc1-c1cccc(-c2ccccc2COc2ccccc2)c1`, the Ki was found to be 2.9 µM in experiment [1], 1 µM in experiment [2], 0.089 µM in [3] and 9.5 µM in experiment [4].
As for `Cc1cccc(/C=C/Cc2ccccc2/C=C/C(=O)O)c1OCc1ccccc1`, the inhibition constant Ki in [1] was determined as 8.1 µM; in experiment [2], 1.9 µM; in experiment [3], 0.007 µM; in experiment [4], 12 µM.
The like results for `O=C(O)Cc1ccccc1-c1cccc(-c2ccccc2OCc2ccccc2)c1` were, in that order, 3.6 µM, 1.1 µM, 1.7 µM and 9.3 µM.
Turning to `O=C(O)CCc1ccccc1-c1cccc(-c2ccccc2OCc2c(Cl)cccc2Cl)c1`, the Ki was found to be 4.6 µM in experiment [1], 1.1 µM in experiment [2], 0.021 µM in [3] and 1.1 µM in experiment [4].
For `CC(CC(=O)O)c1ccccc1-c1csc(-c2ccccc2OCc2ccccc2)c1` (configuration not stated), the Ki is 4.6 µM in experiment [1], 1.1 µM in [2], 0.035 µM in [3] and 35 µM in experiment [4].
The like results for `O=C(O)/C=C/c1ccccc1-c1cccc(-c2ccccc2OCc2ccccc2)c1` were, in that order, 0.83 µM, 1.7 µM, 0.084 µM and 72 µM.
The like results for `O=C(O)CCc1ccccc1-c1cccc(-c2ccccc2)c1` were, in that order, 8.1 µM, 6 µM, 0.75 µM and 34 µM.
For `O=C(O)CCc1ccccc1-c1cccc(-c2ccccc2OCc2ccccc2)c1`, the Ki in experiment [1] stood at 3.7 µM; in [2] it was 1.8 µM; in [3] it was 0.055 µM; in [4], 8.3 µM.
With `O=C(/C=C/c1ccccc1-c1ccc(Cl)c(Cl)c1)NS(=O)(=O)c1cccs1`, the Ki in [1] is 10 µM; in [4], 8.1 µM.
Turning to `O=C(CCc1ccccc1-c1cccc(-c2ccccc2OCc2ccccc2)c1)NS(=O)(=O)c1cccs1`, the Ki was determined as 1.6 µM in experiment [1], 1.7 µM in experiment [2], 0.016 µM in experiment [3] and 2.6 µM in experiment [4].
For `O=C(O)CNc1ccccc1-c1csc(-c2ccccc2OCc2ccccc2)c1`, in that order: 2.5 µM, 0.46 µM, 0.052 µM and 85 µM.
The like results for `O=C(O)CCc1ccccc1-c1cc(-c2ccccc2OCc2ccccc2)cs1` were, in that order, 2.9 µM, 0.76 µM, 0.027 µM and 17.5 µM.
For the compound `O=C(O)c1ccc(CCCc2ccccc2OCc2ccccc2)cc1`, the Ki in experiment [1] came to 0.15 µM; in experiment [2], 0.44 µM; in [3], 2.3 µM; in experiment [4], 0.23 µM.
